From ChEMBL document CHEMBL4387700, “A novel, potent, and orally bioavailable thiazole HCV NS5A inhibitor for the treatment of hepatitis C virus” (Eur J Med Chem, 2019)

How the values were obtained:
[1] = AUC in Sprague-Dawley rat at 5 mg/kg, po by HPLC-MS/MS analysis; assay type: ADME, organism-based; conditions: in vivo
Summary of the method: (§1)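 Male Sprague-Dawley rats, 330–380 g, 9–10 weeks old, n = 3, jugular-cannulated 1 day ahead and fasted. Dosed iv 1.0 mg/kg or orally 5.0 mg/kg. Cannula blood was drawn at 0, 2, 5 (iv only), 15, 30 min and 1, 2, 4, 6, 8, 24 h. Plasma was assayed by HPLC-MS/MS, with non-compartmental analysis. The iv vehicle was DMA/propylene glycol (20/80, v/v).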

[2] = molecular target: T1, Nonstructural protein 5A (Hepatitis C virus) (UniProt Q5L478); experiment: Potency index, ratio of daclatasvir EC50 to test compound EC50 for inhibition of NS5A in HCV genotype 1b infected in human HuH7 replicon cells; assay type: cell-based; conditions: Hepatitis C virus subtype 1b
T1 sequence (whole entry): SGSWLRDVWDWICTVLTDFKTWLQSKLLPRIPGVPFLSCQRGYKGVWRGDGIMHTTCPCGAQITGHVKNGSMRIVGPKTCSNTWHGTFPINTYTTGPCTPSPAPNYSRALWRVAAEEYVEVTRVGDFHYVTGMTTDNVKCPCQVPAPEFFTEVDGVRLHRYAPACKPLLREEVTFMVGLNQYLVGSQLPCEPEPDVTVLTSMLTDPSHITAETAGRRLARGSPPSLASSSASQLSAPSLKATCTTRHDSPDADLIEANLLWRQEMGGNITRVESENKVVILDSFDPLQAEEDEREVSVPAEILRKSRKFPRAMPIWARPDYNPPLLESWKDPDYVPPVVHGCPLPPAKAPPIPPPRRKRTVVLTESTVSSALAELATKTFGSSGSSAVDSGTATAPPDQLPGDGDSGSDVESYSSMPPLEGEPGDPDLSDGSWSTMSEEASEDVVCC

[3] = AUC in Beagle dog at 0.1 mg/kg, iv by HPLC-MS/MS analysis; assay type: ADME, organism-based, Canis lupus familiaris; conditions: in vivo
Summary of the method: (§2)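 Male Beagle dogs, 9–10 months old, n = 3, dosed iv 0.1 mg/kg or orally 0.5 mg/kg. Blood was drawn at 0, 2, 5 (iv only), 15, 30 min and 1, 2, 4, 6, 8, 24 h and kept on ice. Plasma was assayed by HPLC-MS/MS, with non-compartmental analysis. The iv formulation was a solution in DMA/propylene glycol (20/80, v/v).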

[4] = AUC in Sprague-Dawley rat at 1 mg/kg, iv by HPLC-MS/MS analysis; assay type: ADME, organism-based; conditions: in vivo; summary of the method: as §1
[5] = Toxicity in Sprague-Dawley rat assessed as effect on body weight at 1 mg/kg, iv; assay type: organism-based; conditions: in vivo
Summary of the method: (§3)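 Male Sprague-Dawley rats, 330–380 g, 9–10 weeks old, n = 3, were quarantined 1 week and jugular-cannulated 1 day before dosing. They were fasted, then given a single intravenous (1.0 mg/kg; DMA/propylene glycol 20/80, v/v) or oral (5.0 mg/kg) dose. Deaths, body weight and clinical observations were monitored with blood sampling through 24 h.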

[6] = Toxicity in Beagle dog assessed as death at 0.5 mg/kg, po; assay type: organism-based, Canis lupus familiaris; conditions: in vivo
Summary of the method: (§4)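 Male Beagle dogs, 9–10 months old, n = 3, were given a single intravenous (0.1 mg/kg) or oral (0.5 mg/kg) dose. The intravenous solution was in DMA/propylene glycol (20/80, v/v). Dose volume was set by pre-dose body weight. Blood was sampled up to 24 h. Deaths, body weight and clinical observations were recorded during the pharmacokinetic study.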

[7] = Toxicity in Sprague-Dawley rat assessed as effect on clinical observations at 5 mg/kg, po; assay type: organism-based; conditions: in vivo; summary of the method: as §3
[8] = Toxicity in Beagle dog assessed as effect on body weight at 0.5 mg/kg, po; assay type: organism-based, Canis lupus familiaris; conditions: in vivo; summary of the method: as §4
[9] = Toxicity in Beagle dog assessed as effect on clinical observations at 0.1 mg/kg, iv; assay type: organism-based, Canis lupus familiaris; conditions: in vivo; summary of the method: as §4
[10] = Volume of distribution at steady state in Sprague-Dawley rat at 1 mg/kg, iv by HPLC-MS/MS analysis; assay type: ADME, organism-based; conditions: in vivo, read-out: Vdss; summary of the method: as §1
[11] = Cmax in Beagle dog at 0.5 mg/kg, po by HPLC-MS/MS analysis; assay type: ADME, organism-based, Canis lupus familiaris; set-up: dose 0.5 mg/kg, route oral; conditions: in vivo; summary of the method: as §2
[12] = Oral bioavailability in Sprague-Dawley rat at 5 mg/kg by HPLC-MS/MS analysis; assay type: ADME, organism-based; conditions: in vivo; summary of the method: as §1
[13] = Tmax in Sprague-Dawley rat at 5 mg/kg, po by HPLC-MS/MS analysis; assay type: ADME, organism-based; conditions: in vivo; summary of the method: as §1
[14] = Toxicity in Beagle dog assessed as effect on clinical observations at 0.5 mg/kg, po; assay type: organism-based, Canis lupus familiaris; conditions: in vivo; summary of the method: as §4
[15] = Toxicity in Sprague-Dawley rat assessed as effect on body weight at 5 mg/kg, po; assay type: organism-based; conditions: in vivo; summary of the method: as §3
[16] = Volume of distribution at steady state in Beagle dog at 0.1 mg/kg, iv by HPLC-MS/MS analysis; assay type: ADME, organism-based, Canis lupus familiaris; conditions: in vivo, read-out: Vdss; summary of the method: as §2
[17] = Toxicity in Sprague-Dawley rat assessed as death at 1 mg/kg, iv; assay type: organism-based; conditions: in vivo; summary of the method: as §3
[18] = Oral bioavailability in Beagle dog at 0.5 mg/kg by HPLC-MS/MS analysis; assay type: ADME, organism-based, Canis lupus familiaris; conditions: in vivo; summary of the method: as §2
[19] = Half life in Beagle dog at 0.5 mg/kg, po by HPLC-MS/MS analysis; assay type: ADME, organism-based, Canis lupus familiaris; conditions: in vivo; summary of the method: as §2
[20] = Half life in Beagle dog at 0.1 mg/kg, iv by HPLC-MS/MS analysis; assay type: ADME, organism-based, Canis lupus familiaris; conditions: in vivo; summary of the method: as §2
[21] = AUC in Beagle dog at 0.5 mg/kg, po by HPLC-MS/MS analysis; assay type: ADME, organism-based, Canis lupus familiaris; conditions: in vivo; summary of the method: as §2
[22] = Cytotoxicity against human HuH7 cells assessed as reduction in cell viability by MTS assay; assay type: cell-based, Huh-7
Summary of the method: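 Viability of Huh-7 cells was read by MTS assay.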

[23] = Toxicity in Beagle dog assessed as death at 0.1 mg/kg, iv; assay type: organism-based, Canis lupus familiaris; conditions: in vivo; summary of the method: as §4
[24] = Tmax in Beagle dog at 0.5 mg/kg, po by HPLC-MS/MS analysis; assay type: ADME, organism-based, Canis lupus familiaris; conditions: in vivo; summary of the method: as §2
[25] = Toxicity in Sprague-Dawley rat assessed as effect on clinical observations at 1 mg/kg, iv; assay type: organism-based; conditions: in vivo; summary of the method: as §3
[26] = Plasma clearance in Beagle dog at 0.1 mg/kg, iv by HPLC-MS/MS analysis; assay type: ADME, organism-based, Canis lupus familiaris; summary of the method: as §2
[27] = Half life in Sprague-Dawley rat at 1 mg/kg, iv by HPLC-MS/MS analysis; assay type: ADME, organism-based; conditions: in vivo; summary of the method: as §1
[28] = Half life in Sprague-Dawley rat at 5 mg/kg, po by HPLC-MS/MS analysis; assay type: ADME, organism-based; conditions: in vivo; summary of the method: as §1
[29] = Plasma clearance in Sprague-Dawley rat at 1 mg/kg, iv by HPLC-MS/MS analysis; assay type: ADME, organism-based; summary of the method: as §1
[30] = Toxicity in Beagle dog assessed as effect on body weight at 0.1 mg/kg, iv; assay type: organism-based, Canis lupus familiaris; conditions: in vivo; summary of the method: as §4
[31] = Toxicity in Sprague-Dawley rat assessed as death at 5 mg/kg, po; assay type: organism-based; conditions: in vivo; summary of the method: as §3
[32] = Cmax in Sprague-Dawley rat at 5 mg/kg, po by HPLC-MS/MS analysis; assay type: ADME, organism-based; set-up: dose 5 mg/kg, route oral; conditions: in vivo; summary of the method: as §1

O=C(N[C@@H](C(=O)N1CCC[C@H]1c1ncc(-c2ccc(-c3ccc(-c4cnc([C@@H]5CCCN5C(=O)[C@H](NC(=O)C5CC5)c5ccccc5)s4)cc3)cc2)s1)c1ccccc1)C1CC1
AUC [1]: 14500 ng·h/mL | Ratio EC50 [2]: 3 | AUC [3]: 1390 ng·h/mL | AUC [4]: 16300 ng·h/mL | Activity [5]: Non-Toxic | Activity [6]: Non-Toxic | Activity [7]: Non-Toxic | Activity [8]: Non-Toxic | Activity [9]: Non-Toxic | Vd [10]: 1.3 L/kg | Cmax [11]: 94.9 ng/mL | bioavailability [12]: 22% | Tmax [13]: 3.3 h | Activity [14]: Non-Toxic | Activity [15]: Non-Toxic | Vd [16]: 1.6 L/kg | Activity [17]: Non-Toxic | bioavailability [18]: 23.3% | half-life [19]: 21.4 h | half-life [20]: 19.2 h | AUC [21]: 1620 ng·h/mL | CC50 [22]: > 50 µM | Activity [23]: Non-Toxic | Tmax [24]: 2.5 h | Activity [25]: Non-Toxic | clearance [26]: 1.3 mL/min/kg | half-life [27]: 18.3 h | half-life [28]: 20.4 h | clearance [29]: 1.1 mL/min/kg | Activity [30]: Non-Toxic | Activity [31]: Non-Toxic | Cmax [32]: 305 ng/mL
